Experimental data: ChEMBL document CHEMBL4219092, “Design and synthesis of 1-(1-benzothiophen-7-yl)-1H-pyrazole, a novel series of G protein-coupled receptor 52 (GPR52) agonists” (Bioorg Med Chem, 2018)
Values after ≈ are worked out from the molar mass of the structure shown. Active and inactive are the calls of the source. The rule behind the calls is not given here.

Legend:
[1] = target: T1, G-protein coupled receptor 52 (Homo sapiens, UniProt Q9Y2T5); experiment: Agonist activity at human GPR52 expressed in CHO cells assessed as increase in cAMP level after 30 mins by AlphaScreen assay; type: functional, cell-based
Outline: (§1)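 CHO cells stably expressing human GPR52 (10,000 cells) were incubated with compound for 30 min at 37°C in HBSS with 5 mM HEPES pH 7.6, 0.5% BSA, 100 μM IBMX and 100 μM Ro20-1724. Anti-cAMP acceptor beads and biotinylated cAMP donor beads were then added, with overnight incubation at room temperature, and AlphaScreen was read. EC50 comes from mean curves (n=2-4) relative to the 50% response of 1 μM of a benzofuran reference agonist. Emax is expressed relative to that reference.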

[2] = Aqueous solubility of the compound at pH 6.8 by HPLC analysis; type: physicochemical
Outline: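 Compound from DMSO stock was added to aqueous buffer at pH 6.8 (JP 15th edition second disintegration fluid) and incubated. Precipitate was removed by filter-plate filtration, and the dissolved compound in the filtrate was quantified by HPLC.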

[3] = target: T1, G-protein coupled receptor 52; experiment: Agonist activity at human GPR52 expressed in CHO cells assessed as increase in cAMP level after 30 mins by AlphaScreen assay relative to N-(2-hydroxyethyl)-3-[2-[3-(trifluoromethyl)benzyl]-1-benzofuran-4-yl]benzamide; type: functional, cell-based; outline: as §1
[4] = test system: Mus musculus; experiment: Reversal of methamphetamine-induced hyperlocomotion in ICR mouse at 0.3 mg/kg, po pretreated 60 mins post habituation followed by methamphetamine injection after 60 mins measured for 150 mins; type: functional, organism-based
Outline: (§2)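 Male ICR mice (7-8 weeks) were placed individually in locomotor monitors and habituated for 60 min. Drug was then given p.o. (test agent 10 or 30 mg/kg; haloperidol 0.3 mg/kg). Methamphetamine 2 mg/kg s.c. was injected 60 min later, and activity counts were recorded for 150 min after drug dosing. Data are mean ± S.E.M., n=6-7 per group, analysed by Williams' test against vehicle+MAP.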

[5] = Cmax in ICR mouse at 0.1 mg/kg, iv and 1 mg/kg, po administered as cassette dose by LC-MS/MS analysis; type: ADME, organism-based; details: in vivo
Outline: (§3)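 Male ICR mice (n=3), cassette dosing at 0.1 mg/kg i.v. or 1 mg/kg p.o. Blood was collected and centrifuged to plasma. Plasma was deproteinized and centrifuged, and the supernatant was analysed by LC/MS/MS. AUC covers 0 to 8 h. Values are averages of 3 mice.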

[6] = Tmax in ICR mouse at 0.1 mg/kg, iv and 1 mg/kg, po administered as cassette dose by LC-MS/MS analysis; type: ADME, organism-based; details: in vivo; outline: as §3
[7] = AUC (0 to 8 hrs) in ICR mouse at 1 mg/kg, po administered as cassette dose by LC-MS/MS analysis; type: ADME, organism-based; design: time < 8 hr, dose 1 mg/kg, route oral; details: in vivo; outline: as §3
[8] = Total clearance in ICR mouse at 0.1 mg/kg, iv and 1 mg/kg, po administered as cassette dose by LC-MS/MS analysis; type: ADME, organism-based; details: in vivo; outline: as §3
[9] = Oral bioavailability in ICR mouse at 1 mg/kg administered as cassette dose by LC-MS/MS analysis; type: ADME, organism-based; details: in vivo; outline: as §3
[10] = test system: MDR; experiment: Substrate activity at MDR (unknown origin) assessed as efflux ratio; type: ADME; details: human, not told
[11] = Protein binding in mouse plasma at 1 uM; type: ADME, cell-free; details: read-out: PPB (converted)
[12] = test system: Mus musculus; experiment: Reversal of methamphetamine-induced hyperlocomotion in po dosed ICR mouse pretreated 60 mins post habituation followed by methamphetamine injection after 60 mins measured for 150 mins; type: functional, organism-based; outline: as §2
[13] = test system: Mus musculus; experiment: Toxicity in ICR mouse assessed as sedation at 10 and 30 mg/kg, po measured over 60 mins; type: organism-based; details: in vivo, 1 h
[14] = test system: Mus musculus; experiment: Toxicity in ICR mouse assessed as general malaise at 10 and 30 mg/kg, po measured over 60 mins; type: organism-based; details: in vivo, 1 h

T1 sequence (Q9Y2T5 whole entry): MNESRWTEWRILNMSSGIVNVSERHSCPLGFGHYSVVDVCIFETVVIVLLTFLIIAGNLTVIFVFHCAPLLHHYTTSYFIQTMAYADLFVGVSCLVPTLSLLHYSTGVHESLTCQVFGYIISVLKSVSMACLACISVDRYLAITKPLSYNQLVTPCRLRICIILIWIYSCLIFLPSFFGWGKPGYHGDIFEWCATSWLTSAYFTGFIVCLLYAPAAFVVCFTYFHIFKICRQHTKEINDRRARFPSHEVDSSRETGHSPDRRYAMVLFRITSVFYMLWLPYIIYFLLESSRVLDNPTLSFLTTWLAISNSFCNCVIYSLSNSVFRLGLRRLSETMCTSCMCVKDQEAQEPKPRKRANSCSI

Cn1nc(-c2cccc3cc(Cc4cccc(C(F)(F)F)c4)sc23)cc1C(=O)NCCO
EC50 [1]: 0.045 µM | solubility [2]: < 0.08 µg/mL | Emax [3]: 110%

COCCNC(=O)c1cn(-c2cccc3cc(Cc4cccc(C(F)(F)F)c4)sc23)nc1C
EC50 [1]: 0.0096 µM | solubility [2]: < 0.1 µg/mL | Emax [3]: 89%

O=C(NCCO)c1cnn(-c2cccc3cc(Cc4cccc(C(F)(F)F)c4)sc23)c1
EC50 [1]: 0.087 µM | solubility [2]: < 0.09 µg/mL | Emax [3]: 73%

COCCNC(=O)c1cnn(-c2cccc3cc(Cc4cccc(C(F)(F)F)c4)sc23)c1C
EC50 [1]: 0.062 µM | solubility [2]: 1.3 µg/mL (≈ 2.75 µM) | Emax [3]: 84%

O=C(CCCN1CCC(O)(c2ccc(Cl)cc2)CC1)c1ccc(F)cc1
Activity [4]: Active

Cc1c(C(=O)NCCO)c(CO)nn1-c1cccc2cc(Cc3cccc(C(F)(F)F)c3)sc12
EC50 [1]: 0.146 µM | solubility [2]: 18 µg/mL (≈ 36.8 µM) | Emax [3]: 96%

Cc1nn(-c2cccc3cc(Cc4cccc(C(F)(F)F)c4)sc23)c(CO)c1C(=O)NCCO
EC50 [1]: 0.021 µM | solubility [2]: 21 µg/mL (≈ 42.9 µM) | Cmax [5]: 0.083 µg/mL | Tmax [6]: 1.7 h | AUC(0-t) at 8 h [7]: 0.406 µg·h/mL | clearance [8]: 0.747 L/h/kg | bioavailability [9]: 29.9% | efflux ratio [10]: 1.7 | fraction unbound at 1 µM [11]: 0.02 | Activity [12]: Dose-dependent effect | Activity [13]: Non-Toxic | Activity [14]: Non-Toxic | Emax [3]: 103%

COCCNC(=O)c1c(C)nn(-c2cccc3cc(Cc4cccc(C(F)(F)F)c4)sc23)c1C
EC50 [1]: 0.017 µM | solubility [2]: 2.9 µg/mL (≈ 5.95 µM) | Emax [3]: 104%

Cc1nn(-c2cccc3cc(Cc4cccc(C(F)(F)F)c4)sc23)c(C)c1C(=O)NCCO
EC50 [1]: 0.015 µM | solubility [2]: 12 µg/mL (≈ 25.3 µM) | Emax [3]: 110%

Cc1nn(-c2cccc3cc(Cc4cccc(C(F)(F)F)c4)sc23)cc1C(=O)NCCO
EC50 [1]: 0.0052 µM | solubility [2]: < 0.1 µg/mL | Emax [3]: 102%

COCCNC(=O)c1cnn(-c2cccc3cc(Cc4cccc(C(F)(F)F)c4)sc23)c1
EC50 [1]: 0.062 µM | solubility [2]: < 0.08 µg/mL | Emax [3]: 81%
